Source: ChEMBL document CHEMBL1142298, “Synthesis and dopamine receptor affinities of N-alkyl-11-hydroxy-2-methoxynoraporphines: N-alkyl substituents determine D1 versus D2 receptor selectivity” (J Med Chem, 2008)

What was measured:
D(1A) dopamine receptor = D(1A) dopamine receptor (Rattus norvegicus, UniProt P18901); assay: Displacement of [3H]SCH-23390 from dopamine D1 receptor in rat striatum
In short: (§1)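 Competitive radioligand binding on membrane homogenates prepared from rat striatum tissue, following a previously published procedure.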

D(2) dopamine receptor = D(2) dopamine receptor (Rattus norvegicus, UniProt P61169); assay: Displacement of [3H]neomonapride from dopamine D2 receptor in rat striatum; in short: as §1
Sequence of D(2) dopamine receptor (P61169 whole entry): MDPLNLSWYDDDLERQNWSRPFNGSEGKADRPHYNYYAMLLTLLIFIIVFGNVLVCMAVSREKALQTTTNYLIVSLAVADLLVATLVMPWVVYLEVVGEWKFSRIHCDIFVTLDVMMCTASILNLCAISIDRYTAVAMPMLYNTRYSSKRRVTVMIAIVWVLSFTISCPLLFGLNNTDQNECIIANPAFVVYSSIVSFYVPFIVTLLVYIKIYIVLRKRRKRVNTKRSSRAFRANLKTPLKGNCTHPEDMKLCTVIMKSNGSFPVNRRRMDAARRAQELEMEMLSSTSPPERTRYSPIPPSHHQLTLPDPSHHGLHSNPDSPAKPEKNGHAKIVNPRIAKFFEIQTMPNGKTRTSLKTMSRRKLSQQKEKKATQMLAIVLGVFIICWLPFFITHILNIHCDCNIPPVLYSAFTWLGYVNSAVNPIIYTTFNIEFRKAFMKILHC

Rattus norvegicus = species on record: Rattus norvegicus; assay: Selectivity ratio of rat dopamine D2 receptor to rat dopamine D1 receptor

Sequence of D(1A) dopamine receptor (P18901 whole entry): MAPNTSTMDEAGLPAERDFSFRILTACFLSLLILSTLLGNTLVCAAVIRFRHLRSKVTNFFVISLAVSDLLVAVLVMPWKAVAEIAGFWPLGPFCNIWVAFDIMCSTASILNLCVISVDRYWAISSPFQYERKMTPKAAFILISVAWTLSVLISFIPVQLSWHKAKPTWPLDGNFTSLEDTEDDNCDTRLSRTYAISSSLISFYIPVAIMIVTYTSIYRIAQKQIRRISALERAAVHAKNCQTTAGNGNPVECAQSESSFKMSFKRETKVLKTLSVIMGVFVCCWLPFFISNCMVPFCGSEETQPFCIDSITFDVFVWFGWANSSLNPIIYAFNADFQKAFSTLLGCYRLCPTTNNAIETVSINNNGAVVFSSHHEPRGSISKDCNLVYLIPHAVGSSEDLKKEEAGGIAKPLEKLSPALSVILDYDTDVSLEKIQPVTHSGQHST

Row | Structure (SMILES) | Ki (D(1A) dopamine receptor) [µM] | Ki (D(2) dopamine receptor) [µM] | Ratio Ki (Rattus norvegicus)
1 | COc1cc2c3c(c1)-c1c(ccc(O)c1O)C[C@H]3N(C)CC2 | > 10 | 0.0035 | > 2860
2 | CCCN1CCc2cc(OC)cc3c2[C@H]1Cc1ccc(O)c(O)c1-3 | 6.45 | 0.0013 | 4860
3 | COc1cc2c3c(c1)-c1c(O)cccc1C[C@H]3N(C)CC2 | 0.046 | 0.235 | 0.19
4 | CCN1CCc2cc(OC)cc3c2[C@H]1Cc1cccc(O)c1-3 | 0.13 | 0.028 | 4.6
5 | CN1CCc2cccc3c2[C@H]1Cc1cccc(O)c1-3 | 0.0265 | 0.108 | 0.24
6 | CCCCN1CCc2cc(OC)cc3c2[C@H]1Cc1cccc(O)c1-3 | > 10 | > 10 | –
